Experimental data pooled from the literature.
Each line is one published result; the experiments were not run side by side.
Target: Cytoplasmic tyrosine-protein kinase BMX (BMX, Homo sapiens, UniProt P51813)
Effect on: enzyme activity
Mode: inhibitor
Residues used in one study (P51813 1-675): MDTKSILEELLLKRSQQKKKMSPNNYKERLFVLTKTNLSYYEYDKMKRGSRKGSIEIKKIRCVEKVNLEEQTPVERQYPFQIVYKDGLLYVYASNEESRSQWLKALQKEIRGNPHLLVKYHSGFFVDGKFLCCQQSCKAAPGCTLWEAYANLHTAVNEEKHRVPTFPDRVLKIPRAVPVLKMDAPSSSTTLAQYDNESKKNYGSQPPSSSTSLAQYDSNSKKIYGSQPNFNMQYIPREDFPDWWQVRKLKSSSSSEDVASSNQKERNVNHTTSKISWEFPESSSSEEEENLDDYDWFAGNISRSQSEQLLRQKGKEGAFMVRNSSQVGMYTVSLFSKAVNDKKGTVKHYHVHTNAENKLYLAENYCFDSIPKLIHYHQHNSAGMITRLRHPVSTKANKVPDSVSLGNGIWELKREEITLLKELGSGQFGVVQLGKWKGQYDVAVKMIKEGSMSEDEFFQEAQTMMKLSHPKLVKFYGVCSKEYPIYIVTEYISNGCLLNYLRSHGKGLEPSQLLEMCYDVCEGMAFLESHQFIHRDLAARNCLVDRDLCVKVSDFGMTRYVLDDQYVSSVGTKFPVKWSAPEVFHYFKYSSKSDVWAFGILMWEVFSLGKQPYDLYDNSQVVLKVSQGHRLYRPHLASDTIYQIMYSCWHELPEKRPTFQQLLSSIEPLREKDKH

SMILES | method | tested at | remaining activity
COc1ccc(C(=O)Nc2sc3c(c2C(N)=O)CCCC3)cc1OC | – | 0.5 µM | 89.8%
Cc1sc(C(=O)NC2COC2)cc1-n1cc(NC(=O)Nc2c(F)cccc2Cl)cn1 | – | 10 µM | 92.9%
Cc1cnc(NC2CCOCC2)nc1-n1cnc(C(=O)NC(CN)c2cc(F)cc(Cl)c2)c1 (stereo not drawn) | radiometric | 1 µM | 117%
Nc1ncnc2occ(-c3ccc(NC(=O)Nc4cc(C(F)(F)F)ccc4F)cc3)c12 | – | 20 µM | 0.5%
COc1cc2ncc(-c3ccccc3)nc2cc1OC | – | 0.5 µM | 92.2%
COc1cc(Cl)c(C(=O)N[C@@H](CN[C@H]2CC[C@@H](N)CC2)Cc2ccc(C#N)cc2)cc1-c1ccc(CN[C@H](C)c2ccc(C)cc2)o1 | – | 1 µM | 72%
CC(C)(O)[C@H]1CC[C@H](Nc2ccc3ncc(-c4cccc(C(F)(F)F)c4)n3n2)CC1 | – | 1 µM | 71.5%
CCCOc1ccc(OC)c(F)c1C(=O)c1ccc(C(=O)N[C@@H]2CNC[C@H]2NC(=O)c2ccc3[nH]ncc3c2)cc1 | – | 10 µM | 87%
CCN(CC)c1ccc(C2=NNC(=O)CC2C)cc1[N+](=O)[O-] (stereo not drawn) | – | 10 µM | 96%
Cc1ccc(C(=O)Nc2ccc(CN3CCN(C)CC3)c(C(F)(F)F)c2)cc1C#Cc1cnc2cccnn12 | – | 23.5 nM | 47%
O=C(Nc1cnn(-c2csc(C(=O)NC3COC3)c2)c1)Nc1c(F)cccc1Cl | – | 5 µM | 96.8%
O=C(O)c1ccc2c3c1cccc3c(=O)n1c3ccccc3nc21 | – | 0.5 µM | 96.4%
CC(C)(C)c1nc2c(s1)c1nc(N)ncc1c1ccc(NS(=O)(=O)c3c(F)cccc3F)c(F)c12 | radiometric | 1 µM | 87%
CCN(CC)CCNC(=O)c1c(C)[nH]c(/C=C2\C(=O)Nc3ccc(Cl)cc32)c1C | – | 0.5 µM | 99.3%
CC(C)(C)c1nc(-c2cccc(NS(=O)(=O)c3c(F)cccc3F)c2F)c(-c2ccnc(N)n2)s1 | radiometric | 1 µM | 75%
